Experimental data taken from ChEMBL document CHEMBL2331274, “SAR based design of nicotinamides as a novel class of androgen receptor antagonists for prostate cancer” (J Med Chem, 2013).
Calls of active or inactive are those of the source. The calls are words filed in the database; no cut-off is given here.

What was measured:
[1] = target: T1, Androgen receptor (Mus musculus) (UniProt P19091); assay: Antagonist activity against mouse androgen receptor assessed as reduction of 10 nM DHT-induced transcriptional activity at 10 uM after 24 hrs by cell-based luciferase reporter gene assay relative to control
T1 sequence (whole entry): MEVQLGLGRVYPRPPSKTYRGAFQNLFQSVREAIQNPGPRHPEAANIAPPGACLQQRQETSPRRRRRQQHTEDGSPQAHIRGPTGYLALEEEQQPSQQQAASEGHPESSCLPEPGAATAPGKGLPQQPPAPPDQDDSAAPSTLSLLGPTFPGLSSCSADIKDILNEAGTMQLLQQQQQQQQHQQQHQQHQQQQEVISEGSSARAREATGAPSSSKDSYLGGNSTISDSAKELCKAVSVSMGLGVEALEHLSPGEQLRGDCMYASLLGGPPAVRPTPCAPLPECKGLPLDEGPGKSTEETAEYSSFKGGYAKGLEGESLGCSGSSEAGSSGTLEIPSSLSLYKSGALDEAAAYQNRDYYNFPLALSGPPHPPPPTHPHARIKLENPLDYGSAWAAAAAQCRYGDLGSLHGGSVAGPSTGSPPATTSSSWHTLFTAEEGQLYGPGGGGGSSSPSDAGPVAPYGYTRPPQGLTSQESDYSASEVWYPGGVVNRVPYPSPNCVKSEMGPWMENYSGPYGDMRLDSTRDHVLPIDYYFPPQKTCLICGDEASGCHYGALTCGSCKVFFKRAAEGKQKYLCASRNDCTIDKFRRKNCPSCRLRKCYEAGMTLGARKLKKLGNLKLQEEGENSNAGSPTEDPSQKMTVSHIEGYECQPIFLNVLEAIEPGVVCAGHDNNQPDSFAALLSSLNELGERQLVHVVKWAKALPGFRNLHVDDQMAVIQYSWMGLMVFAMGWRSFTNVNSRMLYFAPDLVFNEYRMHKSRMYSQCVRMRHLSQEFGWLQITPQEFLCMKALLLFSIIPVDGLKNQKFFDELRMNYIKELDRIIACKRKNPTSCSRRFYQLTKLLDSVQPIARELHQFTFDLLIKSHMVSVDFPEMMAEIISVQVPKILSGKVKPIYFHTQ
In short: (§1)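 Transcriptional activity is expressed as a percentage after 10 μM compound, given alone for agonist mode or with 10 nM DHT for antagonist mode. Data are from triplicate experiments.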

[2] = target: T1, Androgen receptor (Mus musculus); assay: Agonist activity at mouse androgen receptor at 10 uM after 24 hrs by cell-based luciferase reporter gene assay relative to control; in short: as §1
Androgen receptor [3] = target: T2, Androgen receptor (Mus musculus, UniProt P19091); assay: Displacement of [3H] ]5alpha-DHT from mouse androgen receptor expressed in monkey COS7 cells after 2 hrs by scintillation counting analysis; type: cell-based, COS-7
T2 sequence (P19091 whole entry): T1 sequence (whole entry)

PPC-1 = assay: Cytotoxicity against human androgen-independent/AR-negative PPC1 cells after 3 days by MTS/PMS assay; type: functional, cell-based
LNCaP [4] = assay: Cytotoxicity against human androgen-dependent LNCAP cells after 6 days by MTS/PMS assay; type: functional, cell-based; details: 144 h
LNCaP [5] = assay: Cytotoxicity against human androgen-dependent LNCAP cells at 10 uM after 7 days by MTS/PMS assay relative to control; type: functional; details: 168 h, read-out: GI
Androgen receptor [6] = target: T2, Androgen receptor; assay: Antagonist activity at mouse androgen receptor assessed as inhibition of transactivation after 24 hrs by cell-based luciferase reporter gene assay
[7] = Cytotoxicity against human androgen-independent/AR-positive C4-2 cells […] after 4 days by MTS/PMS assay; type: functional, cell-based; details: LNCaP C4-2, 96 h
[8] = target: T3, Androgen receptor (Homo sapiens) (UniProt P10275); assay: Inhibition of androgen receptor-mediated SRC2 coactivator recruitment in human PPC1 cells at 10 uM after 1 hr by DAPI staining-based fluorescence microscopic analysis; type: cell-based; details: PPC-1
T3 sequence (whole entry): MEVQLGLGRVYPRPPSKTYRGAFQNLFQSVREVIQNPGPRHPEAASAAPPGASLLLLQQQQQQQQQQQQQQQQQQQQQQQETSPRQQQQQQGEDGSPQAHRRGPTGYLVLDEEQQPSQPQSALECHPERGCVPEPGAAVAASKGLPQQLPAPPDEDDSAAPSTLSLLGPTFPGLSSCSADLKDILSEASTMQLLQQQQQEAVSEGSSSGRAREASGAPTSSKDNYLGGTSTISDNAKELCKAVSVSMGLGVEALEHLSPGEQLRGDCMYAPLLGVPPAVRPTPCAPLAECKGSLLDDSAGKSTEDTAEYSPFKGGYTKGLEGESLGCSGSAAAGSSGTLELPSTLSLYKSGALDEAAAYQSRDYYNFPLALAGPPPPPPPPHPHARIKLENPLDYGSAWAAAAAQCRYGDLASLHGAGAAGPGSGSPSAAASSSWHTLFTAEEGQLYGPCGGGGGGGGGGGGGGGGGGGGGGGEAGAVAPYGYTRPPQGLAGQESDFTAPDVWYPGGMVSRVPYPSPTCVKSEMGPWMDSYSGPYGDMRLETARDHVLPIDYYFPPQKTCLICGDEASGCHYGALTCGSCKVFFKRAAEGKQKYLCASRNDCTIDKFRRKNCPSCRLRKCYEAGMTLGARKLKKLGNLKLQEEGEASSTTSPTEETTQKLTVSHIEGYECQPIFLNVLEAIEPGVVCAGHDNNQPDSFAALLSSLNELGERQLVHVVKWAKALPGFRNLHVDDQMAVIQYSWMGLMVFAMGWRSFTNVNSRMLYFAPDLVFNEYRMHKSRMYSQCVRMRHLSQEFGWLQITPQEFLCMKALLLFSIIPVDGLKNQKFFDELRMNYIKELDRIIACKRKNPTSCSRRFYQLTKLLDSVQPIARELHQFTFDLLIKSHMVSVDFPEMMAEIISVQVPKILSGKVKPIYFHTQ

MEF = assay: Cytotoxicity against mouse MEF cells at 10 uM after 4 days by MTS/PMS assay; type: cell-based; details: 96 h
[9] = target: T3, Androgen receptor (Homo sapiens); assay: Inhibition of androgen receptor-mediated SRC1 coactivator recruitment in human PPC1 cells at 10 uM after 1 hr by DAPI staining-based fluorescence microscopic analysis; type: cell-based; details: PPC-1
[10] = target: T3, Androgen receptor (Homo sapiens); assay: Inhibition of DHT-induced androgen receptor-mediated GFP-AR protein nuclear translocation in human PPC1 cells at 10 uM after 1 hr by DAPI staining-based fluorescence microscopic analysis; type: cell-based; details: PPC-1

inhibition [1] | Activity [2] [%] | Structure (SMILES) | other results
86.9% | 5.2 | COc1ccc2c(c1)CCN(c1ccc(C(=O)Nc3ccc(C)cn3)cn1)C2 | –
91% | 1.7 | CCOc1ccc2c(c1OC)CCN(c1ccc(C(=O)Nc3cccc(C)n3)cn1)C2 | –
87.9% | 0.4 | CCOc1ccc2c(c1OCC)CCN(c1ccc(C(=O)Nc3cccc(OC)c3)cn1)C2 | –
94.9% | 4 | COc1ccc2c(c1)CCN(c1ccc(C(=O)Nc3cccc(C)n3)cn1)C2 | –
33.1% | 7.8 | O=C(Nc1ccccc1)c1ccc(C(=O)N2CCc3ccccc3C2)nc1 | –
27.5% | 9.4 | O=C(Nc1ncccn1)c1ccc(N2CCc3ccccc3C2)nc1 | –
58.6% | 3.6 | Cc1ccnc(NC(=O)c2ccc(N3CCc4ccccc4C3)nc2)c1 | –
95.3% | 3.5 | Cc1cccc(NC(=O)c2ccc(N3CCc4cc(OC(C)C)ccc4C3)nc2)n1 | –
95.7% | 3.1 | COc1cccc(NC(=O)c2ccc(N3CCc4cc(OC)ccc4C3)nc2)c1 | –
inactive | 6.4 | Cc1ccnc(NC(=O)c2ccc(Cl)nc2)c1 | –
86.4% | 5.6 | O=C(Nc1ccccn1)c1ccc(N2CCc3ccccc3C2)nc1 | –
49.7% | 10.4 | Cc1ccccc1NC(=O)c1ccc(N2CCc3ccccc3C2)nc1 | –
94.4% | 2.1 | COc1cc2c(cc1OC)CN(c1ccc(C(=O)Nc3cccc(C)n3)cn1)CC2 | –
65.1% | 7.1 | O=C(Nc1ccc(F)cc1)c1ccc(N2CCc3ccccc3C2)nc1 | –
58.2% | 9 | COc1ccc(CNC(=O)c2ccc(N3CCc4ccccc4C3)nc2)cc1 | –
95.6% | 4 | CCOc1ccc2c(c1)CCN(c1ccc(C(=O)Nc3cccc(OC)c3)cn1)C2 | –
60.9% | 3.1 | COc1cc2c(cc1OC)CN(c1ccc(C(=O)Nc3ncccc3C)cn1)CC2 | –
89.1% | 0.8 | COc1cc2c(c(OC)c1OC)CCN(c1ccc(C(=O)Nc3cccc(C)n3)cn1)C2 | –
0.6% | 3.8 | Cc1cccnc1NC(=O)c1ccc(Cl)nc1 | –
80.4% | 13.6 | COc1cccc(NC(=O)c2ccc(N3CCc4ccccc4C3)nc2)c1 | –
inactive | 14.1 | Cc1cccc(NC(=O)c2ccc(N3CCN(C)CC3)nc2)n1 | –
46.4% | 12.5 | COc1cccc(N(C)C(=O)c2ccc(N3CCc4ccccc4C3)nc2)c1 | –
92.9% | 0.6 | CCOc1ccc2c(c1OCc1ccccc1)CCN(c1ccc(C(=O)Nc3cccc(C)n3)cn1)C2 | –
48.8% | 9 | COc1ccccc1N(C)C(=O)c1ccc(N2CCc3ccccc3C2)nc1 | –
59% | 7.4 | COc1ccccc1NC(=O)c1ccc(N2CCc3ccccc3C2)nc1 | –

inhibition [1] | Activity [2] [%] | Structure (SMILES) | other results
79.6% | 7.2 | COc1ccc(NC(=O)c2ccc(N3CCc4ccccc4C3)nc2)cn1 | –
91.4% | 1.8 | CCOc1ccc2c(c1OC)CCN(c1ccc(C(=O)Nc3cccc(OC)c3)cn1)C2 | –
95.1% | 3.9 | CCOc1ccc2c(c1)CCN(c1ccc(C(=O)Nc3cccc(C)n3)cn1)C2 | Ki (Androgen receptor [3]): > 50000 nM; Activity (PPC-1): inactive; IC50 (LNCaP [4]): 1470 nM; inhibition of growth at 10 µM (LNCaP [5]): 80%; IC50 (Androgen receptor [6]): 460 nM; IC50 [7]: 11800 nM; inhibition [8]: Active; Activity (MEF): Non-toxic; inhibition [9]: Active; inhibition [10]: Active
61.3% | 4.5 | Cc1cccc(NC(=O)c2ccc(N3CCc4cc(OCc5ccccc5)ccc4C3)nc2)n1 | –
30.5% | 2.6 | CCOc1c(Cl)c(Cl)c2c(c1OCC)CCN(c1ccc(C(=O)Nc3cccc(C)n3)cn1)C2 | –
67.6% | 2.8 | COc1cc2c(cc1OC)CN(c1ccc(C(=O)Nc3ccc(C)cn3)cn1)CC2 | –
68.9% | 8.7 | O=C(Nc1ccccc1)c1ccc(N2CCc3ccccc3C2)nc1 | –
84.5% | 2.5 | COc1cc2c(cc1OC)CN(c1ccc(C(=O)Nc3ccccn3)cn1)CC2 | –
77.5% | 1.6 | CCOc1ccc2c(c1OCc1ccccc1)CCN(c1ccc(C(=O)N(C)c3cccc(C)n3)cn1)C2 | –
86.4% | 1 | CCOc1c(Cl)c(Cl)c2c(c1OCc1ccccc1)CCN(c1ccc(C(=O)Nc3cccc(C)n3)cn1)C2 | –
inactive | 4.9 | O=C(Nc1ccccn1)c1ccc(Cl)nc1 | –
96.6% | 3.9 | COc1cccc(NC(=O)c2ccc(N3CCc4c(ccc(OC)c4OC)C3)nc2)c1 | –
43.1% | 4.9 | Cc1ccc(NC(=O)c2ccc(Cl)nc2)nc1 | –
88.3% | 1 | CCOc1ccc2c(c1OCC)CCN(c1ccc(C(=O)Nc3cccc(C)n3)cn1)C2 | –
48.2% | 11.7 | Cc1ccccc1N(C)C(=O)c1ccc(N2CCc3ccccc3C2)nc1 | –
88.3% | 2.7 | COc1cc2c(cc1OC)CN(c1ccc(C(=O)Nc3cc(C)ccn3)cn1)CC2 | –
78.6% | 0.5 | CCOc1ccc2c(c1OCc1ccccc1)CCN(c1ccc(C(=O)Nc3cccc(OC)c3)cn1)C2 | –
32.5% | 12.1 | Cc1ccnc(N(C)C(=O)c2ccc(N3CCc4ccccc4C3)nc2)c1 | –
19.4% | 11.1 | COc1ccc(CNC(=O)c2ccc(N3CCCCC3)nc2)cc1 | –
57.4% | 9.7 | O=C(Nc1nccs1)c1ccc(N2CCc3ccccc3C2)nc1 | –
4.5% | 15 | O=C(Nc1ccccn1)c1ccc(C(=O)N2CCc3ccccc3C2)nc1 | –
90.2% | 3 | Cc1ccc(NC(=O)c2ccc(N3CCc4ccccc4C3)nc2)nc1 | –
65.7% | 6.8 | Cc1cccc(NC(=O)c2ccc(N3CCCCC3)nc2)n1 | –
64.1% | 5 | Cc1cccnc1NC(=O)c1ccc(N2CCc3ccccc3C2)nc1 | –
